pIC50: −log10 of the molar value.
Each compound was assayed against T1, Renin (Homo sapiens, UniProt P00797) (assay: Inhibitory activity against human renin).
T1 sequence (P00797 whole entry): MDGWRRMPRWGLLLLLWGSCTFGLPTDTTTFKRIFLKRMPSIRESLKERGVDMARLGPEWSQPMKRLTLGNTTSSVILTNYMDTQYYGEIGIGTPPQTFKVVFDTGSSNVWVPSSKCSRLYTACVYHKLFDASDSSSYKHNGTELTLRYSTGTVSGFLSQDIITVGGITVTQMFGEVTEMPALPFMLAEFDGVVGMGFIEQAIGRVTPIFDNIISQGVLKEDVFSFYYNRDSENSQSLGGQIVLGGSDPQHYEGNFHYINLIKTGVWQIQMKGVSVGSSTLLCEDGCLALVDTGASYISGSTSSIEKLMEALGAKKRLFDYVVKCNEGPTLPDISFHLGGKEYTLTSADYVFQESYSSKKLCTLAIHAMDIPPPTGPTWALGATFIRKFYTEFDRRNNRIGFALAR
Summary of the method: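 It was incubated 2 h at 37 °C with compound added in DMSO. Angiotensin I generated, linear over this period, was corrected for endogenous AI and expressed as percent of DMSO control. IC50 was estimated from semilog plots of three or more concentrations.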

SMILES	pIC50
CC(C)C[C@H](NC(=O)CC(O)[C@H](CC(C)C)NC(=O)C/C=C/[C@H](Cc1ccccc1)NC(=O)OC(C)(C)C)C(=O)NCc1ccccc1 (stereo not given in full)	5.15
CC(C)C[C@H](CC(O)[C@H](CC(C)C)NC(=O)OCc1ccccc1)C(=O)N[C@@H](CC(C)C)C(O)CC(=O)N[C@@H](CC(C)C)C(=O)NCc1ccccc1 (stereo not given in full)	5.17
CC(C)C[C@H](NC(=O)OCc1ccccc1)C(=O)C[C@@H](Cc1ccccc1)C(=O)N[C@@H](CC(C)C)C(O)CC(=O)N[C@@H](CC(C)C)C(=O)NCc1ccccc1 (stereo not given in full)	4.96
CC(C)C[C@H](CC(O)[C@H](CC1CCCCC1)NC(=O)OC(C)(C)C)C(=O)N[C@@H](CC(C)C)C(O)CC(=O)N[C@@H](CC(C)C)C(=O)NCc1ccccc1 (stereo not given in full)	5.42
CC(C)C[C@H](NC(=O)C[C@@H](O)C(CC1CCCCC1)NC(=O)CCC[C@H](Cc1ccccc1)NC(=O)OC(C)(C)C)C(=O)NCc1cccc(CN)c1 (stereo not given in full)	6.20
CC(C)CC(=O)N[C@@H](Cc1ccccc1)C[S+]([O-])[C@@H](Cc1ccccc1)C(=O)N[C@@H](CC(C)C)C(O)CC(=O)N[C@@H](C)C(=O)N[C@@H](CC(C)C)C(O)CC(=O)NCc1ccccc1 (stereo not given in full)	5.70
CC(C)C[C@H](NC(=O)CC(O)[C@H](CC(C)C)NC(=O)CC(O)C(O)[C@H](CC1CCCCC1)NC(=O)OC(C)(C)C)C(=O)NCc1ccccc1 (stereo not given in full)	5.19
CC(C)CC(=O)N[C@@H](Cc1ccccc1)C1OC1CC(=O)N[C@@H](CC(C)C)C(O)CC(=O)N[C@@H](CC(C)C)C(=O)NCc1ccccc1 (stereo not given in full)	4.54
CC(C)CC(=O)N[C@H](CS[C@@H](Cc1ccccc1)C(=O)N[C@@H](CC(C)C)C(O)CC(=O)N[C@@H](C)C(=O)N[C@@H](CC(C)C)C(O)CC(=O)NCc1ccccc1)Cc1ccccc1 (stereo not given in full)	5.13
CC(C)C[C@H](NC(=O)C[C@@H](O)C(CC1CCCCC1)NC(=O)CC1OC1[C@H](Cc1ccccc1)NC(=O)OC(C)(C)C)C(=O)NCc1ccccc1 (stereo not given in full)	6.28
CC(C)CC(=O)N[C@@H](Cc1ccccc1)CS(=O)(=O)[C@@H](Cc1ccccc1)C(=O)N[C@@H](CC(C)C)C(O)CC(=O)N[C@@H](C)C(=O)N[C@@H](CC(C)C)C(O)CC(=O)NCc1ccccc1 (stereo not given in full)	5.82
CC(C)C[C@H](NC(=O)CC(O)[C@H](CC(C)C)NC(=O)CCC(=O)[C@H](Cc1ccccc1)NC(=O)OC(C)(C)C)C(=O)NCc1ccccc1 (stereo not given in full)	4.68
CC(C)C[C@H](NC(=O)CC(O)[C@H](CC(C)C)NC(=O)[C@H](Cc1ccccc1)[S+]([O-])C[C@H](Cc1ccccc1)NC(=O)OC(C)(C)C)C(=O)NCc1ccccc1 (stereo not given in full)	5.27
CC(C)C[C@H](NC(=O)C[C@@H](O)C(CC1CCCCC1)NC(=O)/C=C/C(O)[C@H](Cc1ccccc1)NC(=O)OC(C)(C)C)C(=O)NCc1ccc(CNC(=O)OCc2ccccc2)cc1 (stereo not given in full)	6.33
CC(C)C[C@H](NC(=O)CC(O)[C@H](CC(C)C)NC(=O)CC1OC1[C@H](Cc1ccccc1)NC(=O)OC(C)(C)C)C(=O)NCc1ccccc1 (stereo in doubt; 32)	5.92
CC(C)C[C@H](NC(=O)CC(O)[C@H](CC(C)C)NC(=O)[C@@H](CC(=O)[C@H](Cc1ccccc1)NC(=O)OCc1ccccc1)Cc1ccccc1)C(=O)NCc1ccccc1 (stereo not given in full)	4.64
CC(C)C[C@H](NC(=O)CC(O)[C@H](CC(C)C)NC(=O)CC1OC1[C@H](Cc1ccccc1)NC(=O)OC(C)(C)C)C(=O)NCc1ccccc1 (stereo in doubt; 37)	< 4.00
CC(C)CC(=O)N[C@H](CN[C@H](C(=O)N[C@@H](CC(C)C)C(O)CC(=O)N[C@@H](CC(C)C)C(=O)NCc1ccccc1)C(C)C)C(C)C (stereo not given in full)	4.82
CC(C)CC(=O)N[C@H](/C=C/CC(=O)N[C@@H](CC(C)C)C(O)CC(=O)N[C@@H](CC(C)C)C(=O)NCc1ccccc1)Cc1ccccc1 (stereo not given in full)	4.89
CC(C)C[C@H](NC(=O)[C@H](C)NC(=O)CC(O)[C@H](CC(C)C)NC(=O)[C@H](Cc1ccccc1)[S+]([O-])C[C@H](Cc1ccccc1)NC(=O)OC(C)(C)C)C(O)CC(=O)NCc1ccccc1 (stereo not given in full)	5.25
CC(C)C[C@H](NC(=O)CC(O)[C@H](CC(C)C)NC(=O)[C@H](Cc1c[nH]cn1)CC(O)[C@H](Cc1ccccc1)NC(=O)OC(C)(C)C)C(=O)NCc1ccccc1 (stereo not given in full)	6.11
CC(C)C[C@H](NC(=O)C[C@@H](O)C(CC1CCCCC1)NC(=O)/C=C/C(O)[C@H](Cc1ccccc1)NC(=O)OC(C)(C)C)C(=O)NCc1ccccc1 (stereo not given in full)	7.05

SMILES	pIC50
CC(C)C[C@H](NC(=O)CC(O)[C@H](CC(C)C)NC(=O)[C@H](Cc1ccccc1)CC(O)[C@H](Cc1ccccc1)NC(=O)OCc1ccccc1)C(=O)NCc1ccccc1 (stereo not given in full)	5.43
CC(C)C[C@H](NC(=O)CC(O)[C@H](CC(C)C)NC(=O)[C@H](Cc1ccccc1)CC(O)[C@H](CC(C)C)NC(=O)OCc1ccccc1)C(=O)NCc1ccccc1 (stereo not given in full)	5.08
CC(C)C[C@H](NC(=O)CC(O)[C@H](CC(C)C)NC(=O)CCC[C@H](Cc1ccccc1)NC(=O)OC(C)(C)C)C(=O)NCc1ccccc1 (stereo not given in full)	4.64
CC(C)CC(=O)N[C@H](CSCC(=O)N[C@@H](CC(C)C)C(O)CC(=O)N[C@@H](CC(C)C)C(=O)NCc1ccccc1)Cc1ccccc1 (stereo not given in full)	4.74
CC(C)C[C@H](NC(=O)C[C@@H](O)C(CC1CCCCC1)NC(=O)C/C=C/[C@H](Cc1ccccc1)NC(=O)OC(C)(C)C)C(=O)NCc1ccccc1 (stereo not given in full)	5.89
CC(C)C[C@H](NC(=O)CC(O)[C@H](CC(C)C)NC(=O)[C@H](Cc1cnc[nH]1)NC[C@H](CC1CCCCC1)NC(=O)OC(C)(C)C)C(=O)NCc1ccccc1 (stereo not given in full)	5.00
CC(C)C[C@H](NC(=O)CC(O)[C@H](CC(C)C)NC(=O)/C=C/C(O)[C@H](Cc1ccccc1)NC(=O)OC(C)(C)C)C(=O)NCc1ccccc1 (stereo not given in full)	5.68
CC(C)C[C@H](NC(=O)CC(O)[C@H](CC(C)C)NC(=O)C/C=C\[C@H](Cc1ccccc1)NC(=O)OC(C)(C)C)C(=O)NCc1ccccc1 (stereo not given in full)	< 4.00
CC(C)C[C@H](NC(=O)C[C@@H](O)C(CC1CCCCC1)NC(=O)CCC(O)[C@H](Cc1ccccc1)NC(=O)OC(C)(C)C)C(=O)NCc1ccccc1 (stereo not given in full)	7.21
CC(C)C[C@H](NC(=O)CC(O)[C@H](CC(C)C)NC(=O)[C@H](Cc1cnc[nH]1)N(O)C[C@H](Cc1ccccc1)NC(=O)OC(C)(C)C)C(=O)NCc1ccccc1 (stereo not given in full)	5.19
CC(C)C[C@H](NC(=O)C[C@@H](O)C(CC1CCCCC1)NC(=O)CC1OC1[C@H](Cc1ccccc1)NC(=O)OC(C)(C)C)C(=O)NCc1cccc(CN)c1 (stereo not given in full)	6.49
CC(C)C[C@H](NC(=O)C[C@@H](O)C(CC1CCCCC1)NC(=O)CCC(O)[C@H](Cc1ccccc1)NC(=O)OC(C)(C)C)C(=O)NCc1ccc(CN)cc1 (stereo not given in full)	7.66
CC(C)C[C@H](CC(=O)[C@H](CC1CCCCC1)NC(=O)OC(C)(C)C)C(=O)N[C@@H](CC(C)C)C(O)CC(=O)N[C@@H](CC(C)C)C(=O)NCc1ccccc1 (stereo not given in full)	4.59
CC(C)C[C@H](NC(=O)CC(O)[C@H](CC(C)C)NC(=O)[C@H](Cc1ccccc1)NC[C@H](Cc1ccccc1)NC(=O)OC(C)(C)C)C(=O)NCc1ccccc1 (stereo not given in full)	5.38
CC(C)C[C@H](NC(=O)CC(O)[C@H](CC(C)C)NC(=O)[C@H](Cc1c[nH]cn1)NC[C@H](Cc1ccccc1)NC(=O)OC(C)(C)C)C(=O)NCc1ccccc1 (stereo not given in full)	5.42
CC(C)C[C@H](NC(=O)C[C@@H](O)C(Cc1ccccc1)NC(=O)C/C=C/[C@H](Cc1ccccc1)NC(=O)OC(C)(C)C)C(=O)NCc1ccccc1 (stereo not given in full)	5.04
CC(C)C[C@H](NC(=O)C[C@@H](O)C(Cc1ccccc1)NC(=O)CC1OC1[C@H](Cc1ccccc1)NC(=O)OC(C)(C)C)C(=O)NCc1ccccc1 (stereo not given in full)	5.36
CC(C)C[C@H](NC(=O)CC(O)[C@H](CC(C)C)NC(=O)[C@H](Cc1ccccc1)N(O)C[C@H](Cc1ccccc1)NC(=O)OC(C)(C)C)C(=O)NCc1ccccc1 (stereo not given in full)	4.74
CC(C)C[C@H](NC(=O)CC(O)[C@H](CC(C)C)NC(=O)CCC(O)[C@H](CC(C)C)NC(=O)OCc1ccccc1)C(=O)NCc1ccccc1 (stereo not given in full)	5.40
CC(C)C[C@H](NC(=O)CC(O)[C@H](CC(C)C)NC(=O)CC(O)C(O)[C@H](Cc1ccccc1)NC(=O)OC(C)(C)C)C(=O)NCc1ccccc1 (stereo not given in full)	5.85
CC(C)C[C@H](NC(=O)C[C@@H](O)C(CC1CCCCC1)NC(=O)[C@H](Cc1cnc[nH]1)NC[C@H](Cc1ccccc1)NC(=O)OC(C)(C)C)C(=O)NCc1ccccc1 (stereo not given in full)	6.70
CC(C)C[C@H](NC(=O)CC(O)[C@H](CC(C)C)NC(=O)C(O)C(O)C(O)[C@H](Cc1ccccc1)NC(=O)OC(C)(C)C)C(=O)NCc1ccccc1 (stereo not given in full)	4.96

Each compound was assayed against Renin (monkey) (assay: The compound was tested in vitro for inhibitory activity against Renin in monkey plasma).

SMILES	pIC50
CC(C)C[C@H](NC(=O)CC(O)[C@H](CC(C)C)NC(=O)CNC(=O)[C@H](Cc1ccccc1)NC(=O)OC(C)(C)C)C(=O)NCc1ccccc1 (stereo not given in full)	5.96

Source: ChEMBL document CHEMBL1124705, “Renin inhibitors containing isosteric replacements of the amide bond connecting the P3 and P2 sites” (J Med Chem, 1990)
